Data set [1] addresses Voltage-gated inwardly rectifying potassium channel KCNH2 (Homo sapiens, UniProt Q12809). In words: Inhibition of human ERG expressed in CHO cells measured after 5 mins by Qpatch method. The format is cell-based. The method in brief:
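CHO cells stably expressing hERG, whole-cell QPatch. Vehicle applied 5 min, then 0.3, 3.0, 10 and 30 µM in rising order, each concentration applied twice. Current measured after 5 min as the average of 3 voltage pulses; block taken relative to vehicle pretreatment, mean ± SEM.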
(Patch clamp records ionic current or voltage across a cell membrane.)

Data set [2] in a line: Negative allosteric modulation of human GluN1a/GluN2B receptor expressed in CHO cells assessed as inhibition of glutamate and glycine-induced calcium flux preincubated for 5 mins followed by glutamate and glycine addition and measured after 5 mins by calcium 5 dye based FLIPR assay. Format: cell-based. The method in brief: (§1)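 Tet-On CHO T-Rex cells expressing hGluN1a with GluN2A, 2B, 2C or 2D, plated at 20,000 cells/well and induced 24 h before the assay in the presence of ketamine. Cells loaded 1 h at room temperature with Calcium 5 dye, pH 7.4 HEPES buffer. Compound added 5 min, then glutamate (~EC80) plus 10 µM glycine for 5 min; FLIPR fluorescence normalized to control wells. Three independent runs in duplicate (two for some).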

The nature of data set [3]: Displacement of 3-[3H] 1-(azetidin-1-yl)-2-[6-(4-fluoro-3-methyl-phenyl)pyrrolo[3,2-b]pyridin-1-yl]ethanone from GluN1a/GluN2B receptor in rat cortex membranes measured after 2 hrs by liquid scintillation counting method. Format: cell membranes. The essentials: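 Rat adult cortex was homogenized in 50 mM Tris pH 7.4, and membranes were washed by centrifugation. Membranes were incubated with the [3H] pyrrolopyridine tracer and test compound for 2 h at room temperature with shaking. Non-specific binding was defined with 10 µM CP-101,606. Bound tracer was separated by filtration on PEI-soaked GF/B filters and counted by liquid scintillation. Ki was obtained from a competition fit using tracer Kd; three independent runs in duplicate.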

Data set [4] is described as follows: Stability of compound in phosphate buffer at pH 7 assessed as drug decomposition measured after 24 h. To be noted: pH 7, 24 h.
Data set [5] can be described thus: Metabolic stability in rat liver microsomes assessed as extraction ratio at 1 uM after 5 to 60 mins in presence of NADPH by LC-MS/MS analysis. Format: ADME, Microsome. To be noted: time 5-60 min, read-out: ERH. The essentials: (§2)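 Human and rat liver microsomes, run in duplicate; stability reported as microsomal extraction ratio.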
Data set [6] in a line: Stability of compound in phosphate buffer at pH 2 assessed as drug decomposition measured after 24 h. To be noted: pH 2, 24 h.
A short description of data set [7]: Metabolic stability in human liver microsomes assessed as extraction ratio at 1 uM after 5 to 60 mins in presence of NADPH by LC-MS/MS analysis. The format is ADME, Microsome. To be noted: time 5-60 min, read-out: ERH. The essentials:
as §2
(Liver microsomes are vesicles of endoplasmic reticulum, rich in cytochrome P450 enzymes.)

Data set [8] can be described thus: Efflux ratio of apparent permeability across basolateral to apical side over apical to basolateral side in MDCK-MDR1 cells at 5 uM measured after 60 mins by LC-MS/MS analysis. To be noted: dog. The format is ADME, cell-based, Canis lupus familiaris. The method in brief:
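MDCK-MDR1 cells, passages 6-30, seeded at 3.4×10^5 cells/cm² and cultured 3 days. Test compound at 5 µM final (1% DMSO) in HBSS, pH 7.4, applied to the donor side. A→B and B→A runs at 37 °C for 60 min, in duplicate, quantified by LC/MS/MS. Efflux ratio taken as B-A/A-B; monolayer integrity checked by lucifer yellow.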

Data set [9] in a line: Solubility of compound in phosphate buffer at pH 7 measured after 3 days. Format: physicochemical. To be noted: time 3 day. The essentials: (§3)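 Solubility in aqueous buffer at pH 2 and pH 7, and in simulated gastric and intestinal fluids.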
Data set [10] can be described thus: Solubility of compound in phosphate buffer at pH 2 measured after 3 days. To be noted: time 3 day. Format: physicochemical. The method in brief: as §3
A short description of data set [11]: Negative allosteric modulation of human GluN1a/GluN2A receptor expressed in CHO cells assessed as inhibition of glutamate and glycine-induced calcium flux preincubated for 5 mins followed by glutamate and glycine addition and measured after 5 mins by calcium 5 dye based FLIPR assay. Format: cell-based. The essentials:
as §1
In general terms: Calcium assays in cells follow changes in intracellular calcium, usually with a dye or a luminescent sensor.

A short description of data set [12]: Negative allosteric modulation of human GluN1a/GluN2D receptor expressed in CHO cells assessed as inhibition of glutamate and glycine-induced calcium flux preincubated for 5 mins followed by glutamate and glycine addition and measured after 5 mins by calcium 5 dye based FLIPR assay. Format: cell-based. The essentials:
as §1

A short description of data set [13]: Negative allosteric modulation of human GluN1a/GluN2C receptor expressed in CHO cells assessed as inhibition of glutamate and glycine-induced calcium flux preincubated for 5 mins followed by glutamate and glycine addition and measured after 5 mins by calcium 5 dye based FLIPR assay. The format is cell-based. The essentials:
as §1

Data set [14] in a line: Protein binding in human plasma at 1 uM after 6 hrs by equilibrium dialysis method. The format is ADME, cell-free. To be noted: read-out: PPB (converted).
Data set [15] is described as follows: Half life in Sprague-Dawley rat at 0.5 mg/kg, iv or 2.5 mg/kg, po using 20% HP-beta-CD formulation by LC-MS/MS analysis. The format is ADME, organism-based. To be noted: in vivo. The essentials: (§4)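 Rats dosed 0.5 mg/kg i.v. and 2.5 mg/kg p.o., n=3 ± SD. Default vehicle is 20% HP-β-CD; one PK set used 1:1 PEG400/water and another 30% SBE-β-CD.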
The nature of data set [16]: Volume of distribution at steady state in Sprague-Dawley rat at 0.5 mg/kg, iv or 2.5 mg/kg, po using 20% HP-beta-CD formulation by LC-MS/MS analysis. Format: ADME, organism-based. To be noted: in vivo, read-out: Vdss. The essentials:
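Rat PK at 0.5 mg/kg i.v. and 2.5 mg/kg p.o., vehicle 20% HP-β-CD. n=3, values given as mean ± SD.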

Data set [17] can be described thus: Clearance in Sprague-Dawley rat at 0.5 mg/kg, iv using 20% HP-beta-CD formulation by LC-MS/MS analysis. Format: ADME, organism-based. To be noted: in vivo. The essentials: (§5)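 Rat PK with IV and PO dosing, n=3. The usual doses were 0.5 mg/kg IV and 2.5 mg/kg PO in 20% HP-β-CD. One compound was instead given at 0.1 mg/kg IV and 0.5 mg/kg PO.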
Data set [18] in a line: Oral bioavailability in Sprague-Dawley rat at 2.5 mg/kg using 20% HP-beta-CD formulation by LC-MS/MS analysis. The format is ADME, organism-based. To be noted: in vivo. The method in brief: as §4
Data set [19] in a line: Cmax in Sprague-Dawley rat at 0.5 mg/kg, iv or 2.5 mg/kg, po using 20% HP-beta-CD formulation by LC-MS/MS analysis. The arrangement: dose 2.5 mg/kg. Format: ADME, organism-based. To be noted: in vivo. The essentials: as §5

SMILES strings stand for the structures. In brackets after ≈: the same amount, converted by molar mass. Some results are limits rather than exact numbers.

Sequence of Voltage-gated inwardly rectifying potassium channel KCNH2 (Q12809 whole entry): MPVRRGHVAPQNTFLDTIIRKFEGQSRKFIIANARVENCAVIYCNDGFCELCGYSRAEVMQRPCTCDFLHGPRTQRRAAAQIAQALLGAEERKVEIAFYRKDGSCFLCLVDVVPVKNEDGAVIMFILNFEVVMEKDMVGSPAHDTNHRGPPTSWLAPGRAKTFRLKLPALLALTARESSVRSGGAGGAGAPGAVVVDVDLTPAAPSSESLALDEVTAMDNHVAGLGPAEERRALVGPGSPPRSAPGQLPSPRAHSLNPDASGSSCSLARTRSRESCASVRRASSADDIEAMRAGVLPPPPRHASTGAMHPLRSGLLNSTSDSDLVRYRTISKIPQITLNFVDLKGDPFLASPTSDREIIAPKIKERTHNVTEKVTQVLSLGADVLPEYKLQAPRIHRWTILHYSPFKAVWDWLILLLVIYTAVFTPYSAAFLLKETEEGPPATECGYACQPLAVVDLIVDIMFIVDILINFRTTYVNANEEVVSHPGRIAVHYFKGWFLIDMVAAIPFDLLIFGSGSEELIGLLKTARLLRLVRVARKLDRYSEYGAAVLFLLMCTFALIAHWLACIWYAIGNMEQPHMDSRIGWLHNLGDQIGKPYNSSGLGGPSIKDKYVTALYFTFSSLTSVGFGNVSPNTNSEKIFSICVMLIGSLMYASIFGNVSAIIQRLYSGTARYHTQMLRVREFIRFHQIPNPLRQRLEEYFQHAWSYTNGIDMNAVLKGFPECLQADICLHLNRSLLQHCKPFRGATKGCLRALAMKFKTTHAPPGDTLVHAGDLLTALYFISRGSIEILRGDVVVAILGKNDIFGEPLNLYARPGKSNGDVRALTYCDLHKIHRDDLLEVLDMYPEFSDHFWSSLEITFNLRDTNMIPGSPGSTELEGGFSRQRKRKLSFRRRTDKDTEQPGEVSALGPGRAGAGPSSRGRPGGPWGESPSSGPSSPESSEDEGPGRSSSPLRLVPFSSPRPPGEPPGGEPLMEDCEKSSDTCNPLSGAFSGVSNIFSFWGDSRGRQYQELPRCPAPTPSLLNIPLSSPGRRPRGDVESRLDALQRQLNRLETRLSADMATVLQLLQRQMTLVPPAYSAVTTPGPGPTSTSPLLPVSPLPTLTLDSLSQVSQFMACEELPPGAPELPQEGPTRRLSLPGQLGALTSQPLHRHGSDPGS

A word on the IC50: it is the midpoint of a concentration-inhibition curve. The term Ki denotes a dissociation constant, usually derived from enzyme kinetics or from competition with a known ligand. Read a high Ki as weaker binding. Turning to `Cn1c(=O)n(CC(=O)N2CCC2)c2cc(-c3ccc(C4CC4)s3)cnc21`, the 50% inhibitory concentration (IC50) was > 10000 nM in [1] and 81 nM in [2]. For the same molecule, in data set [3], affinity was put at a Ki of 63 nM.

A word on the efflux ratio: it is the permeability from basolateral to apical divided by that in the opposite direction, in the common usage. For the molecule `Cn1c(=O)n(CC(=O)N2CCC2)c2cc(-c3ccc(C(F)F)s3)cnc21`, the Stabilty result in [4] and in [6] was “Unstable” in each case. The figures for the 50% inhibitory concentration (IC50) in [1] and in data set [2] were > 10000 nM and 6 nM, respectively. The hepatic extraction ratio at 1 µM in data set [5] was found to be 0.58; in [7], 0.46. Moreover, the Ki in [3] stood at 19 nM. The efflux ratio at 1 h, 5 µM in [8] was 5.8.

As a reminder, the solubility is the dissolved amount per volume that the medium holds. The low end stands for a poorly soluble substance, the high end for a readily soluble substance. For `CN(C)C(=O)Cn1c(=O)n(C)c2ncc(-c3cccc(C(F)(F)F)c3)cc21`, the solubility at 72 h in data set [9] and in [10] was 6 µM (≈ 2.27 µg/mL) throughout. The IC50 in data set [1] was > 10000 nM; in [2] it was 47 nM. Further, the hepatic extraction ratio at 1 µM in data set [5] was 0.31; in data set [7], 0.38. In data set [3], this molecule displayed a Ki of 19 nM. For the same molecule, the efflux ratio at 1 h, 5 µM in data set [8] was 7.

For the molecule `O=C(Cn1c(=O)[nH]c2ncc(-c3cccc(C(F)(F)F)c3)cc21)NC1CC1`, the solubility at 72 h in data set [9] and in [10] was < 4 µM throughout. Further, the half-inhibitory concentration (IC50) in [1], in data set [11], in [12] and in data set [13] was > 10000 nM in each case. The fraction unbound at 6 h, 1 µM in [14] was 0.004.

For the molecule `Cn1c(=O)n(CC(=O)N2CCC2)c2cc(-c3cc(C(F)F)cs3)cnc21`, the Stabilty result in data set [4] and in data set [6] was “Unstable” each time. The IC50 in data set [1] was > 10000 nM; in data set [2], 79 nM. The hepatic extraction ratio at 1 µM in [5] is 0.52; in data set [7] it was < 0.3. In [3], this molecule came in with a Ki of 59 nM. For the same molecule, in data set [8], the efflux ratio at 1 h, 5 µM was 9.1.

The half-life is how long it takes for the measured level to halve. A lower half-life goes with rapid decline. Broadly, the clearance is the rate of elimination divided by the concentration. The bioavailability is dose-corrected exposure relative to a reference, in per cent. The term Cmax denotes the highest concentration seen after dosing. As to `Cc1ccc(-c2cnc3c(c2)n(CC(=O)N2CCC2)c(=O)n3C)s1`, in [15], the half-life is 12 min. The solubility at 72 h in [9] amounted to 48 µM (≈ 16.4 µg/mL); in data set [10], 39 µM (≈ 13.4 µg/mL). Moreover, the Vd in data set [16] turned out to be 1.1 L/kg. Besides, the IC50 in data set [1] is > 10000 nM; in data set [2], 25 nM. In [17], the clearance was found to be 114 mL/min/kg. In addition, the figures for the hepatic extraction ratio at 1 µM in data set [5] and in data set [7] were 0.78 and 0.56, respectively. Affinity in data set [3] was put at a Ki of 44 nM. This molecule also yielded a bioavailability in data set [18] of 1%. For the same molecule, the efflux ratio at 1 h, 5 µM in data set [8] turned out to be 3.2. In data set [19], this molecule returned a Cmax of 6 ng/mL.

`Cn1c(=O)n(CC(=O)N2CCC2)c2cc(-c3cccc(C(F)(F)F)c3)cnc21`: the solubility at 72 h in [9] amounted to 23 µM (≈ 8.98 µg/mL); in data set [10], 19 µM (≈ 7.42 µg/mL). Moreover, the IC50 in [1] is > 10000 nM; in data set [2] it was 97 nM. Moreover, the hepatic extraction ratio at 1 µM is < 0.2 in data set [5] and < 0.3 in [7]. The Ki in data set [3] is 19 nM. Further, the efflux ratio at 1 h, 5 µM in [8] stood at 9. In addition, the fraction unbound at 6 h, 1 µM in data set [14] was 0.052.

Take `Cc1csc(-c2cnc3c(c2)n(CC(=O)N(C)C)c(=O)n3C)c1`: the solubility at 72 h in data set [9] was determined as 25 µM (≈ 8.26 µg/mL); in data set [10], 31 µM (≈ 10.2 µg/mL). Also, the values for the IC50 in [1] and in [2] were > 10000 nM and 216 nM, respectively. Moreover, the hepatic extraction ratio at 1 µM was 0.82 in data set [5] and 0.59 in [7]. In data set [3], this molecule showed a Ki of 270 nM. In addition, in data set [8], the efflux ratio at 1 h, 5 µM was 3.5.

For `Cn1c(=O)n(CC(=O)N2CC(F)C2)c2cc(-c3cccc(C(F)(F)F)c3)cnc21`, the solubility at 72 h in data set [9] stood at 16 µM (≈ 6.53 µg/mL); in data set [10] it was 17 µM (≈ 6.94 µg/mL). The IC50 was > 10000 nM in data set [1] and 118 nM in data set [2]. The hepatic extraction ratio at 1 µM was < 0.2 in data set [5] and < 0.3 in [7]. This molecule also had a Ki in data set [3] of 25 nM. Further, the efflux ratio at 1 h, 5 µM in data set [8] worked out at 7.

Source of the values: ChEMBL document CHEMBL4725355, “Design, Synthesis, and Preclinical Evaluation of 3-Methyl-6-(5-thiophenyl)-1,3-dihydro-imidazo[4,5-b]pyridin-2-ones as Selective GluN2B Negative Allosteric Modulators for the Treatment of Mood Disorders” (J Med Chem, 2020).
